High-throughput results as filed in PubChem BioAssay.
Rows were chosen to be rich in hits. Some 5.7% of all compounds tested hit in one or more screens of this group.
T cruzi repl – inhibitors of intracellular T. cruzi growth, primary screen, luminescence, NIH3T3 host cells. T. cruzi beta-gal in NIH3T3, 90 h. inhibition, % (test concentration not listed). 1.4% of 300,000 active;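 active means mean inhibition across valid replicates above about 55%, limit read from the data; inconclusive means mean below that limit but half or more replicates reach it; inactive means mean below it, under half of replicates reach it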;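 further: signal also drops with host cell toxicity which is not excluded here; higher percent means less beta-gal luminescence so fewer parasites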
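System – NIH/3T3 host cells with β-galactosidase reporter T. cruzi · Doses – single 50 nL compound addition per well in DMSO · Reagent – 5000 T. cruzi trypomastigotes/well · Medium – Low-serum DMEM with 2% FBS · Timing – ≥90 h infection period, 3 h prior cell attachment · Evaluation – parasite load inhibition, % · Technique – GalScreen luminescence, 60 min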
SKKanGAS inh – S. pyogenes SKKanGAS growth inhibitors in kanamycin, primary screen, streptokinase expression inhibitor project, SKKanGAS strain, BacTiter-Glo luminescence | 6 h | inhibition, % at 7.5 µM | 1.3% of 300,000 active;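 active means mean replicate score, as percent of positive control median, at least 50; inconclusive means mean below 50 but one replicate at or above 50; inactive means mean and every replicate below 50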;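 further: strain carries kanamycin resistance gene driven by streptokinase promoter and grows in 40 µg/ml kanamycin; loss of luminescence reflects streptokinase promoter inhibition or plain growth inhibition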
Mdm2 MdmX PPI – inhibitors of human Mdm2-MdmX association, primary screen, cell-based, luminescence, split luciferase, SaOS-2, uHTS; Protein Mdm4 (Homo sapiens) + E3 ubiquitin-protein ligase Mdm2 (Homo sapiens), …; SaOS-2 split-luciferase Mdm2/MdmX complementation; inhibition, % at 8 µM; 3% of 330,000 active; AID 485346, 2010;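 active means inhibition of at least 50% at 8 µM in the primary screen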
Target sequence (O15151 whole entry, looked up): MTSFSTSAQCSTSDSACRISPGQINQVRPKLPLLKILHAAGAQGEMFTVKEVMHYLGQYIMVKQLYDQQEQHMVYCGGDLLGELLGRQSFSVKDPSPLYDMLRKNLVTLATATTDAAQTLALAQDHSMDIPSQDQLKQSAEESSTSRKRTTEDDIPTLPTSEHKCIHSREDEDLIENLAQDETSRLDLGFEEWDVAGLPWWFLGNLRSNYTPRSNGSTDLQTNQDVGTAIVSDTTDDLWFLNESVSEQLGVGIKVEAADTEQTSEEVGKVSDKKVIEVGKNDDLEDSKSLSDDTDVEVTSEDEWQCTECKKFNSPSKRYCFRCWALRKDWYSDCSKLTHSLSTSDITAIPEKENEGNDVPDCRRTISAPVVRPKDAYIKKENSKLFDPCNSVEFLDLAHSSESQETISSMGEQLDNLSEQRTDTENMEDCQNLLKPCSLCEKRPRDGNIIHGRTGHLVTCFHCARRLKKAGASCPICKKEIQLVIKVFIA
Target sequence (Q00987 whole entry, looked up): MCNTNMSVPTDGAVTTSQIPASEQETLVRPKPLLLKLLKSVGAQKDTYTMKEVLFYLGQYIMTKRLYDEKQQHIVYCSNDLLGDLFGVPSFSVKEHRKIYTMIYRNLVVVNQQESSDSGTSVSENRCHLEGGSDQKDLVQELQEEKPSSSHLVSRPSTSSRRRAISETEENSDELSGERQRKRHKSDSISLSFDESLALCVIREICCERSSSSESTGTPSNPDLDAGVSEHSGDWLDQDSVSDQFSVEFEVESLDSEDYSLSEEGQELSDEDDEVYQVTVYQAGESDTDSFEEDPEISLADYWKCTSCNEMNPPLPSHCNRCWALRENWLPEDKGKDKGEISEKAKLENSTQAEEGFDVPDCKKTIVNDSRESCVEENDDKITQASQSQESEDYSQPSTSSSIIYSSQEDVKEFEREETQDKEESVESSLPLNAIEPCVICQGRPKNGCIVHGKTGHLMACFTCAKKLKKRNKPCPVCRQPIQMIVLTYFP
CSC inhib – cancer stem cell viability inhibitors, primary screen, luminescence; cancer stem cell-like cells viability; inhibition, % at 7.5 µM; 1.1% of 300,000 active; in the data active means inhibition above about 75%; inconclusive means no clear call, values can overlap the other calls; tested in HMLE shEcad cells
Calb FLC – C. albicans growth inhibition with fluconazole, primary screen, CaCi-2 strain, Alamar Blue fluorescence; C. albicans CaCi-2 + fluconazole, 48 h; growth inhibition, % (no concentration beside the values); 0.57% of 300,000 active;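 active means growth inhibition above about 58% in most replicates, limit read from the data, passing the limit was not always enough; inconclusive means exactly half the replicates above a set limit; inactive means most replicates below a set limit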;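 further: all wells also contain fluconazole at 8 µg/ml as a sub-toxic cotreatment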
Beta apoptosis – inhibitors of cytokine-induced beta cell apoptosis, primary screen, luminescence. 0.8% of 300,000 active. protection from apoptosis, % (test concentration not listed). INS-1E cytokine-induced death, ATP luminescence, 48 h; percent of positive-control rescue, neutral wells zero;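 active means Every replicate reaches about 75%, or at least half do and their mean reaches it too, limit read from the data; inconclusive means At least half of replicates reach the limit but their mean does not; inactive means Under half of replicates reach the limit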;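 further: higher means more ATP so stronger rescue from cytokine killing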
Hits are given with their value; i = inactive; ? = inconclusive; nt = no result given.

SMILES | T cruzi repl | SKKanGAS inh | Mdm2 MdmX PPI | CSC inhib | Calb FLC | Beta apoptosis
COc1ccc(Cc2noc(CN3CCCN(Cc4ccc(F)cc4)CC3)n2)cc1OC | 78.4 | i | i | i | i | i
COC(=O)c1ccc(NC(=O)CCN2CCOCC2)cc1 | i | i | i | i | i | i
CCOC(=O)[C@H]1[C@H]2COc3ccc(OC)cc3[C@@H]2N2C(=O)CN(CCc3c[nH]c4ccccc34)C(=O)[C@@]12C | nt | nt | i | i | nt | i
CCN1CCN(Cc2ccc(NC(=O)c3ccc(C)c(NC(=O)c4nccn4C)c3)cc2C(F)(F)F)CC1 | i | i | i | i | i | i
COc1ccc(NC(=O)c2ccc(COc3ccccc3Br)o2)cc1OC | i | i | i | 96.4 | i | i
CCCCNC(=O)CSc1nnc(Cc2ccc(Cl)c(Cl)c2)c(=O)[nH]1 | i | i | i | i | i | i
COc1ccc(CC(=O)OCC(=O)Nc2ccc(Cl)cc2C)cc1 | nt | nt | i | i | nt | i
CC1CN(C(=O)COC(=O)Cc2c(Cl)cccc2Cl)CC(C)O1 (stereo not given) | nt | nt | i | i | nt | i
C/C(N)=C(/C#N)C(=O)CSc1cc(C)c2cc(C)cc(C)c2n1 | 62 | i | i | i | i | i
O=C(Nc1nnc(SCc2ccc(Cl)cc2)s1)c1cnccn1 | i | i | i | i | 79.8 | i
CN1CCN(CC(O)COC(c2ccccc2)c2ccccc2)CC1 (stereo not given) | 61 | i | i | nt | i | i
CC1CCCC(NC(=O)COC(=O)COc2ccc(C#N)cc2)C1C (stereo not given) | nt | nt | i | nt | nt | i
CCN1CCN(CCCNC(=O)c2cc3c(s2)-c2ccccc2OC3)CC1 | i | i | i | i | i | i
CC(C)Cn1c(SCC(=O)Nc2ccc3[nH]c(=O)[nH]c3c2)nc2ccccc2c1=O | i | i | i | i | i | i
COc1ccc(C(=O)Nc2ccccc2-c2nnn(CC(=O)Nc3ccc4c(c3)OCCO4)n2)cc1 | i | 66 | i | i | i | i
CC(C)C1Nc2c(O)cc(Cl)c([N+](=O)[O-])c2C2C=CCC21 (stereo not given) | i | 79 | nt | nt | i | nt
COc1ccc(C2C(C(=O)c3ccco3)=C(O)C(=O)N2CC2CCCO2)c(OC)c1 (stereo not given) | i | i | i | i | i | i
O=C(CS(=O)(=O)c1ccc(F)cc1)NCCS(=O)(=O)c1ccccc1 | i | i | i | i | i | i
COC(=O)c1c(C)[nH]c(C(=O)CN(C)CC(=O)Nc2cccc(F)c2)c1C | nt | nt | i | i | nt | i
O=C(Nc1nnc(-c2ccc3c(c2)CCCC3)o1)C1CCCCC1 | i | 81.4 | i | nt | i | nt
O=S(=O)(Nc1ccc(N=Nc2ccccc2)cc1)c1ccccc1 | i | i | i | nt | i | i
CCOc1ccc(/C=C/C(=O)Nc2ccc(C(N)=O)cc2)cc1OC | i | i | i | i | i | i
CCC(C)Sc1cc(C(F)(F)F)c(C(=O)Nc2ccc(Cl)cc2)cn1 (stereo not given) | i | 70.4 | i | i | i | i
CN(C)CCCn1c(-c2ccccc2)nc(=S)c2c1CCCC2 | 59 | i | i | nt | i | i
N#Cc1ccc(/C=N/N=C(N)N)cc1 | i | i | i | i | i | i
SMILES | T cruzi repl | SKKanGAS inh | Mdm2 MdmX PPI | CSC inhib | Calb FLC | Beta apoptosis
O=C(CCCCn1c(=O)c2ccccc2n(Cc2ccccc2)c1=O)NC1CCN(Cc2ccccc2)CC1 | 59 | i | i | i | i | i
C/C(=N\NC(=O)c1cc(-c2ccccc2C)nc2ccccc12)c1cccnc1 | i | i | i | i | i | i
Cc1[nH]n(-c2ccccc2)c(=O)c1N=Nc1ccccc1C(=O)O | i | i | i | i | i | i
O=C(C1CCC1)N1CCc2cc(S(=O)(=O)Nc3ccc4c(c3)OCCO4)ccc21 | i | i | i | i | i | 79
Cc1cccc(NC(=O)c2nc[nH]c2C(=O)N[C@@H](C)c2ccccc2)c1 | nt | nt | i | 78.0 | nt | i
O=C(Nc1ccccc1[N+](=O)[O-])c1cccc(N2C(=O)CCC2=O)c1 | i | i | i | i | i | i
O=C(CC1SC(=Nc2ccc(OC(F)F)cc2)N(CCC2=CCCCC2)C1=O)Nc1ccccc1F (stereo not given) | ? | i | i | nt | i | nt
CCSc1nnc(-c2sc3nnc(-c4ccccc4)c(-c4ccccc4)c3c2N)o1 | i | i | i | 120 | i | i
CCOc1ccc2[nH]c(C)c(CN3CCCCCC3)c(=O)c2c1 | i | i | i | i | i | i
CCN1CCN(C(=S)Nc2sc(C)c(-c3ccccc3)c2C(=O)OC)CC1 | i | i | i | 90 | i | i
CC1CCN(c2ccc(C(=O)Nc3ccc4c(c3)OCO4)cc2[N+](=O)[O-])CC1 | i | i | i | 78.2 | i | i
COc1ccc(CNC(=O)CN(Cc2ccccc2)S(=O)(=O)c2ccc(Cl)cc2)cc1 | 74 | i | i | i | i | i
Cc1cc(N2CCN(C)CC2)nc2ccc(NC(=S)NCCN3CCc4ccccc4C3)cc12 | 56 | i | i | i | i | i
O=C1CC(=O)N(CCNc2ncc(C(F)(F)F)cc2Cl)C(=O)N1 | i | i | i | i | i | nt
Cc1cc(N2CCN(C)CC2)nc2ccc(NC(=S)NCCCN3CCc4ccccc4C3)cc12 | i | i | i | i | i | i
OC1(C#Cc2c(-c3ccsc3)oc3ccc(N4CCOCC4)cc23)CCCCC1 | i | 50.2 | i | i | i | nt
Cc1cccc(S(=O)(=O)Nc2cc(Cl)ccc2N2CCOCC2)c1 | nt | nt | i | i | nt | i
COc1ccc2nc(Nc3nc4cc5c(cc4s3)OCO5)sc2c1 | i | 84.2 | i | i | i | i
CSCc1nnc(NC(=O)c2ccc(S(=O)(=O)N(CC(C)C)CC(C)C)cc2)o1 | i | 79.7 | nt | nt | i | nt
CCN1CCN(c2ccc(S(=O)(=O)N3CCCCC3)cc2NC(=O)c2cccc(F)c2)CC1 | i | i | i | i | i | i
COc1ccc([C@H]2[C@@H]3C=CCC[C@@]3(C)C(=O)N2Cc2ccccc2)cc1Cl | i | i | i | i | i | i
CN(C)c1ccc(O)c2c1CC1CC3[C@@H](N(C)C)C(=O)C(C(N)=O)=C(O)[C@]3(O)C(=O)C1=C2O (stereo not given in full) | i | 106 | i | i | nt | i
O=[N+]([O-])c1cccnc1N1CCCCC1 | i | i | i | i | i | i
CCCCN(C)CCCNC(=O)c1ccc2c(c1)N(CC)C(=O)c1ccccc1S2=O (stereo not given) | 60.7 | i | i | i | i | i
O=C(NN=Cc1ccccc1OC(F)F)c1cccc(S(=O)(=O)N2CCCC2)c1 | nt | nt | i | i | nt | i
Cc1ccc(C(=O)Nc2ccccc2)cc1S(=O)(=O)N1CCN(C)CC1 | i | i | i | i | i | i
O=C(N/N=C/c1ccncc1)c1ccccc1OCc1ccc(Br)cc1 | 71 | i | i | i | i | i
